{"data": "Measured values collected from several papers", "note": "Compare with care: the assays were run in different laboratories."}
{"Compound": "C[C@@H]1[C@H](O)[C@@H](C)/C=C/C=C/C=C/C=C/C=C/C=C/C=C/[C@H](O[C@@H]2O[C@H](C)[C@@H](O)[C@H](N)[C@@H]2O)C[C@@H]2O[C@](O)(C[C@@H](O)C[C@@H](O)[C@H](O)CC[C@@H](O)C[C@@H](O)CC(=O)O[C@H]1C)C[C@H](O)[C@H]2C(=O)O", "tested on": "Leishmania major", "test": "parasite growth, MTT", "setting": "72 h, promastigote", "measurement": "IC50", "result": "9.6 µM"}
{"Compound": "COc1c(N2C[C@@H]3CCCN[C@@H]3C2)c(F)cc2c(=O)c(C(=O)O)cn(C3CC3)c12", "tested on": "Enterococcus faecalis", "test": "microbial growth, broth dilution", "setting": "clinical isolate", "measurement": "MIC50", "result": "0.5 µg/mL"}
{"Compound": "COc1ccc(Nc2cnnc3cc(-c4cnc(N5CCN(C)CC5)nc4)ccc23)cc1Cl", "tested on": "Leishmania major", "test": "parasite growth", "setting": "intracellular, amastigote", "measurement": "EC50", "result": "> 2.2 µM"}
{"Compound": "CCC(=CCc1c(O)cc2c(c1O)C(=O)C[C@@H](c1ccc(O)cc1)O2)CC", "tested on": "HeLa", "test": "cell growth or viability, MTT", "setting": "100 µM, 48 h", "measurement": "inhibition", "result": "99.5%"}
{"Compound": "COc1ccc(Nc2cnnc3cc(-c4cnc(N5CCCN(C)CC5)nc4)ccc23)nc1", "tested on": "Leishmania major", "test": "parasite growth", "setting": "intracellular, amastigote", "measurement": "EC50", "result": "> 23 µM"}
{"Compound": "CCC(=CCc1c(O)cc2c(c1O)C(=O)C[C@@H](c1ccccc1O)O2)CC", "tested on": "HeLa", "test": "cell growth or viability, MTT", "setting": "30 µM, 48 h", "measurement": "inhibition", "result": "9.27%"}
{"Compound": "CNC(=S)NN=Cc1ccc(O)c(OC)c1", "tested on": "Leishmania major", "test": "parasite growth", "test system": "J774.A1", "setting": "72 h, intracellular, amastigote", "measurement": "IC50", "result": "112 µM"}
{"Compound": "CC[C@H]1OC(=O)[C@H](C)[C@@H](O[C@H]2C[C@@](C)(OC)[C@@H](O)[C@H](C)O2)[C@H](C)[C@@H](O[C@@H]2O[C@H](C)C[C@H](N(C)C)[C@H]2O)[C@](C)(O)C[C@@H](C)/C(=N\\OCOCCOC)[C@H](C)[C@@H](O)[C@]1(C)O", "tested on": "Enterococcus faecalis", "test": "microbial growth", "setting": "clinical isolate", "measurement": "MIC90", "result": "> 128 µg/mL"}
